From PubChem BioAssay
In the library only some 10% were active in any assay of this set; here they are far more common.
WT yeast gro inh = growth inhibition of WT yeast, mitochondrial fusion screen; AID 1362; mitochondrial fusion phenotypic screen, WT strain; 190,000 compounds, 2.1% hits; inhibition, % at 10 µM; in the data active = inhibition above about 58%; tested in S. cerevisiae
PMI act satM6P = increases human PMI activity with near-saturating mannose 6-phosphate | P34949 | coupled PMI enzyme assay, resazurin fluorescence, 20 min; active compounds read high; 1 = untreated enzyme, 0 = substrate-free blank | activation factor at 20 µM | 190,000 compounds, 0.34% hits | AID 1216;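 active = activation factor of 2 or more at 20 µM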
Target sequence (P34949 whole entry, looked up): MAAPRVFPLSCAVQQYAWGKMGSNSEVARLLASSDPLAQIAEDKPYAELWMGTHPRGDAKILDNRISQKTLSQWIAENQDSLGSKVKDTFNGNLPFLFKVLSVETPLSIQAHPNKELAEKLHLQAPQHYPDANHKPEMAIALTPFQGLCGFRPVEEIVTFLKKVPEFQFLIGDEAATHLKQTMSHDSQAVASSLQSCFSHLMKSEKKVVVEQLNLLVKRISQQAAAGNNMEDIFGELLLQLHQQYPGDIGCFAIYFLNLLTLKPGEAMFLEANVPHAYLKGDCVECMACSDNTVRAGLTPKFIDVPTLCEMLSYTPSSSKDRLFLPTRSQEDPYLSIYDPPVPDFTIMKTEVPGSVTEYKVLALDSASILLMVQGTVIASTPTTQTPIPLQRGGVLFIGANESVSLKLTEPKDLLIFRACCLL
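Test system: human PMI in coupled enzyme assay; Input: PMI at 15 ng/mL final; Medium: HEPES buffer, pH 7.4; Schedule: 20 min incubation at room temperature; Technique: resorufin fluorescence at Ex 544/Em 590 nm; Compound: 20 µM single dose; Probe or stimulus: Near-saturating mannose-6-phosphate, 1.0 mM.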
PMI act = activators of human phosphomannose isomerase; 190,000 compounds, 0.005% hits; activation factor at 20 µM; P34949; purified human PMI, coupled resazurin fluorescence, 20 min; active compounds read high; 1 = vehicle control, 0 substrate-free wells;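 active = activation factor of 2 or more at 20 µM, relative to plate controls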
L major viab = inhibitors of Leishmania major promastigote growth. Leishmania major promastigotes, resazurin fluorescence viability. inhibition, % at 10 µM. 200,000 compounds, 9% hits. AID 1063; in the data active = inhibition above about 50%;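 note: promastigotes grown with compound for 44 hours at 28 °C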
Diaph act CS = activates diaphorase or chemically reduces, flagging diaphorase assay artifacts. activation factor at 20 µM. Diaphorase/resazurin coupled assay, resorufin fluorescence, 16 min; active compounds read high; 1 = vehicle wells, 0 = NADH-free wells. 190,000 compounds, 0.005% hits;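 active = diaphorase activity raised at least twofold by the compound at 20 µM; inactive = activation factor below 2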
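Material: Purified diaphorase enzyme from Clostridium kluyveri | Buffer or medium: 50 mM HEPES pH 7.4 with 4.542 mM MgCl2, 0.005% Tween 20 | Times: 16 min enzyme reaction, ambient temperature | Signal: Red resorufin fluorescence at 544/590 nm excitation/emission | Measure: Increased resorufin signal from activators or reducing compounds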
* = called active by the depositor.

How did Cc1ccc(-c2cnc(NC(=O)c3cccc(Br)c3)s2)c(C)c1 do in these assays?
WT yeast gro inh: 18.6; PMI act satM6P: 1; PMI act: 1.1; L major viab: 8.4; Diaph act CS: 0.9

How did CCOC(=O)/C(=C/C=C1\Sc2ccccc2N1CC)C(C)=O do in these assays?
WT yeast gro inh: -2.8; PMI act satM6P: 0.8; PMI act: 0.8; L major viab: 15.3; Diaph act CS: 1

How did Cc1ccc(-n2ncc3c(SCC(=O)Nc4cc(C)on4)ncnc32)c(C)c1 do in these assays?
WT yeast gro inh: -1.6; PMI act satM6P: 1.1; PMI act: 1.1; L major viab: -6.1; Diaph act CS: 0.9

What do the screens show for `CC(C)CNC(=O)COC(=O)c1c2c(nc3ccccc13)/C(=C/c1cccs1)CC2`?
WT yeast gro inh: 5.7; PMI act satM6P: 0.9; PMI act: 0.9; L major viab: 16.6; Diaph act CS: 0.8

How did CCNc1nc2ccccc2[nH]1 do in these assays?
WT yeast gro inh: -45.3; PMI act satM6P: 0.9; PMI act: 0.8; L major viab: 14.6; Diaph act CS: 0.8

Results for O=C(O)c1cc(-c2ccc(/C=N/Nc3ccc(Cl)cc3)o2)ccc1Cl ?
WT yeast gro inh: 62.5*; PMI act satM6P: 1; PMI act: 1; L major viab: -7.0; Diaph act CS: 0.8

How did Cc1nc(N(C)Cc2ccccc2)c2nnn(Cc3ccccc3)c2n1 do in these assays?
WT yeast gro inh: 79.9*; PMI act satM6P: 0.9; PMI act: 0.8; L major viab: 3.3; Diaph act CS: 0.8

What do the screens show for `CN1/C(=C\C(=O)c2cncc(Br)c2)C(C)(C)c2ccccc21`?
WT yeast gro inh: 56.5; PMI act satM6P: 1; PMI act: 1; L major viab: 91.3*; Diaph act CS: 0.9

What do the screens show for `Cc1c(C(=O)Nc2ccc(Oc3ccccc3)cc2)sc2nc3n(c(=O)c12)CCC3`?
WT yeast gro inh: 60.7*; PMI act satM6P: 0.9; PMI act: 0.9; L major viab: 36.8; Diaph act CS: 0.7

Results for CCN1CCN(Cc2ccc(NC(=O)Nc3ccc(SC)cc3)cc2)CC1 ?
WT yeast gro inh: -14.0; PMI act satM6P: 1; PMI act: 1; L major viab: 3.5; Diaph act CS: 1

How did CC1CCN(C2=C(NS(=O)(=O)c3ccc(Cl)cc3)C(=O)c3ccccc3C2=O)CC1 do in these assays?
WT yeast gro inh: 54.1; PMI act satM6P: 1; PMI act: 1.4; L major viab: 37.9; Diaph act CS: 0.8

What do the screens show for `COc1ccc2cc(C(=O)N/N=C/c3sc4ccccc4c3O)ccc2c1`?
WT yeast gro inh: 1.0; PMI act satM6P: 0.7; PMI act: 0.8; L major viab: -14.6; Diaph act CS: 0.8

Results for Cc1cccc(NC(=O)CC23CC4CC(C2)CC(n2nnc(C)n2)(C4)C3)c1 ?
WT yeast gro inh: -8.9; PMI act satM6P: 0.9; PMI act: 0.8; L major viab: 54.8*; Diaph act CS: 0.8

Results for O=C(c1ccc(C(=O)N2CCCc3ccccc32)s1)N1CCCc2ccccc21 ?
WT yeast gro inh: 96.5*; PMI act satM6P: 1; PMI act: 1; L major viab: 7.8; Diaph act CS: 0.8

How did CC(C)COc1ccc(C(=O)Nc2ccc([N+](=O)[O-])cc2)cc1 do in these assays?
WT yeast gro inh: -8.7; PMI act satM6P: 1; PMI act: 1.1; L major viab: 2.1; Diaph act CS: 1

What do the screens show for `Cc1c(Br)c([N+](=O)[O-])nn1CCCC(=O)N1CCN(c2ccccc2)CC1`?
WT yeast gro inh: 18.3; PMI act satM6P: 1; PMI act: 0.9; L major viab: 69.8*; Diaph act CS: 0.9

How did CNC(=O)NC(=O)C(C)OC(=O)c1oc2ccccc2c1CSc1ccc(Cl)cc1 (stereo not drawn) do in these assays?
WT yeast gro inh: 18.6; PMI act satM6P: 1.1; PMI act: 1; L major viab: -6.0; Diaph act CS: 1

Results for CCOP(=O)(OCC)C(O)c1cc(OC)c(OC)c(OC)c1 (stereo not drawn) ?
WT yeast gro inh: -10.0; PMI act satM6P: 0.9; PMI act: 0.9; L major viab: -6.6; Diaph act CS: 0.9

How did N#CC1=C(N)OC2=C(CCC/C2=C/c2ccoc2)C1c1ccoc1 (stereo not drawn) do in these assays?
WT yeast gro inh: -20.7; PMI act satM6P: 0.8; PMI act: 0.8; L major viab: 0.1; Diaph act CS: 0.6

Results for Cc1ncoc1C(=O)Nc1ccc(Oc2ccccc2)cc1 ?
WT yeast gro inh: -10.3; PMI act satM6P: 1.1; PMI act: 1; L major viab: 17.4; Diaph act CS: 1

Results for Cc1ccc(C)c(Cn2cnc3c(cnn3C(C)(C)C)c2=O)c1 ?
WT yeast gro inh: 61.0*; PMI act satM6P: 1; PMI act: 0.9; L major viab: 6.3; Diaph act CS: 1

What do the screens show for `Cn1c2ccccc2c2nnc(SCC(=O)NCc3ccoc3)nc21`?
WT yeast gro inh: 16.2; PMI act satM6P: 0.9; PMI act: 1; L major viab: 3.7; Diaph act CS: 0.9

How did CNc1nc2c(C)cccn2c(=O)c1C=NCc1ccccc1 do in these assays?
WT yeast gro inh: 21.4; PMI act satM6P: 1; PMI act: 0.9; L major viab: 25.3; Diaph act CS: 0.9

What do the screens show for `CC(C)CC(NS(=O)(=O)c1ccc2c(c1)oc(=O)n2C)C(=O)N1CC=C(c2ccccc2)CC1` (stereo not drawn)?
WT yeast gro inh: 21.9; PMI act satM6P: 0.8; PMI act: 0.9; L major viab: 85.7*; Diaph act CS: 0.7

Results for N/C(=N\OC(=O)C(c1ccccc1)c1ccccc1)c1cccnc1 ?
WT yeast gro inh: 75.7*; PMI act satM6P: 1; PMI act: 1; L major viab: 21.6; Diaph act CS: 0.9

How did CC(C)CCN1CCN(C2CCN(c3ccc4c(c3)OCO4)CC2)CC1CCO (stereo not drawn) do in these assays?
WT yeast gro inh: -2.6; PMI act satM6P: 0.5; PMI act: 0.8; L major viab: 6.4; Diaph act CS: 0.7

Results for CC1=NOC(=O)/C1=C\c1ccc(-c2cccc(Cl)c2)o1 ?
WT yeast gro inh: 43.4; PMI act satM6P: 0.6; PMI act: 0.7; L major viab: 97.3*; Diaph act CS: 1.1

What do the screens show for `COc1ccc(Br)cc1/C=C/C(=O)Nc1c(C)cccc1C`?
WT yeast gro inh: -10.4; PMI act satM6P: 1; PMI act: 1; L major viab: 61.8*; Diaph act CS: 0.9

What do the screens show for `CC(C)OCCCN1CN(S(=O)(=O)c2ccc(Cl)cc2)c2nc3ccccc3nc21`?
WT yeast gro inh: -16.7; PMI act satM6P: 2*; PMI act: 1.4; L major viab: 5.5; Diaph act CS: 0.8

Results for CCOc1ccc(OCc2cccc(C(=O)Nc3ccc(CN4CCCCC4)cc3)c2)cc1 ?
WT yeast gro inh: 26.1; PMI act satM6P: 1.1; PMI act: 1; L major viab: 96.2*; Diaph act CS: 1.2

What do the screens show for `COC(=O)CNC(c1ccccc1)c1cc(C)ccc1NC(=O)CNC(=O)OCc1ccccc1` (stereo not drawn)?
WT yeast gro inh: 5.0; PMI act satM6P: 0.9; PMI act: 0.9; L major viab: 5.5; Diaph act CS: 0.9
